Assay results taken from PubChem BioAssay AID623922 (The Scripps Research Institute Molecular Screening Center, 2012).
Activity calls are given as the source filed them.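 Rule for the calls: active = residual nuclease activity at or below 52% of the solvent-only control; inactive = the rest.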

Molecular target: RecBCD enzyme subunit RecC (Escherichia coli (strain K12)) + RecBCD enzyme subunit RecB (Escherichia coli (strain K12)) (UniProt P07648+P08394)
Assay: RecBCD dsDNA exonuclease activity remaining – biochemical, radioactivity readout, 50 µM single dose, counter-screen for AddAB inhibitor project, late-stage follow-up (AID 623922)
Settings: purified RecBCD, [3H] dsDNA nuclease, TCA-soluble radioactivity; at 50 µM; hits give low values
Procedure, shortened: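 Test system: purified Escherichia coli RecBCD helicase-nuclease enzyme; benchmarks: DMSO control and no-enzyme background; schedule: mixing on ice, 20 min reaction at 37 °C; signal: radioactivity counts of acid-soluble DNA digestion products; probe or stimulus: [3H] T7 dsDNA, 6 µM nucleotides; medium: pH 8.5, 10 mM MgCl2, 25 µM ATP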

Sequence of RecBCD enzyme subunit RecC (Escherichia coli (strain K12)) + RecBCD enzyme subunit RecB (Escherichia coli (strain K12)) (P07648 whole entry, looked up): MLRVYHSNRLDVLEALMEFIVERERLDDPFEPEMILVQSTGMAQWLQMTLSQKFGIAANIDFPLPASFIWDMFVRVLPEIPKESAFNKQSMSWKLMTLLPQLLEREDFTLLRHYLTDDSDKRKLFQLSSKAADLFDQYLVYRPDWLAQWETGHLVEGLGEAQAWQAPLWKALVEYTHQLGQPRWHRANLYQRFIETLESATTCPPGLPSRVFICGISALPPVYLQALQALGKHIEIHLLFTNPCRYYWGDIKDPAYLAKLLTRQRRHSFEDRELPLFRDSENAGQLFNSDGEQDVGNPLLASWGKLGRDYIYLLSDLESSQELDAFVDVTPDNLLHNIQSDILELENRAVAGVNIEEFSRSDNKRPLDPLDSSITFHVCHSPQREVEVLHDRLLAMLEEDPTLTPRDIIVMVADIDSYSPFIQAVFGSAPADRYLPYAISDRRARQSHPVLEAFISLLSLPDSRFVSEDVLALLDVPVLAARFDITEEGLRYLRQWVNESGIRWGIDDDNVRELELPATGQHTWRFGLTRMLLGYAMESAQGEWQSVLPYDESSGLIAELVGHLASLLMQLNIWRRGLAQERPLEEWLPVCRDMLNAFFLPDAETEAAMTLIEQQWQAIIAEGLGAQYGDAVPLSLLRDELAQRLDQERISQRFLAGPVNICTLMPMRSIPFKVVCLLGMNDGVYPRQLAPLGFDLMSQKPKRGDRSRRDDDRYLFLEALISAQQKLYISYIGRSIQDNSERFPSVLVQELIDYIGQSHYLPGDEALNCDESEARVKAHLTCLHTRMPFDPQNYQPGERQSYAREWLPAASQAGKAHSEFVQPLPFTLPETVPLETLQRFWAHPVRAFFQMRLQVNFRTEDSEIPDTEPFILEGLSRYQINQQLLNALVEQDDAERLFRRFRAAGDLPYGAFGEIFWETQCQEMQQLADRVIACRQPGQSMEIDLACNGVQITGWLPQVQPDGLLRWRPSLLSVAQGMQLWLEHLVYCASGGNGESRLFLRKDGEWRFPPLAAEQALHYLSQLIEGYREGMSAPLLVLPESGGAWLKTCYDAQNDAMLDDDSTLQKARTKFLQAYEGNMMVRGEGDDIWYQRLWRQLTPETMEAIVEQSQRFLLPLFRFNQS
Sequence of RecBCD enzyme subunit RecC (Escherichia coli (strain K12)) + RecBCD enzyme subunit RecB (Escherichia coli (strain K12)) (P08394 whole entry, looked up): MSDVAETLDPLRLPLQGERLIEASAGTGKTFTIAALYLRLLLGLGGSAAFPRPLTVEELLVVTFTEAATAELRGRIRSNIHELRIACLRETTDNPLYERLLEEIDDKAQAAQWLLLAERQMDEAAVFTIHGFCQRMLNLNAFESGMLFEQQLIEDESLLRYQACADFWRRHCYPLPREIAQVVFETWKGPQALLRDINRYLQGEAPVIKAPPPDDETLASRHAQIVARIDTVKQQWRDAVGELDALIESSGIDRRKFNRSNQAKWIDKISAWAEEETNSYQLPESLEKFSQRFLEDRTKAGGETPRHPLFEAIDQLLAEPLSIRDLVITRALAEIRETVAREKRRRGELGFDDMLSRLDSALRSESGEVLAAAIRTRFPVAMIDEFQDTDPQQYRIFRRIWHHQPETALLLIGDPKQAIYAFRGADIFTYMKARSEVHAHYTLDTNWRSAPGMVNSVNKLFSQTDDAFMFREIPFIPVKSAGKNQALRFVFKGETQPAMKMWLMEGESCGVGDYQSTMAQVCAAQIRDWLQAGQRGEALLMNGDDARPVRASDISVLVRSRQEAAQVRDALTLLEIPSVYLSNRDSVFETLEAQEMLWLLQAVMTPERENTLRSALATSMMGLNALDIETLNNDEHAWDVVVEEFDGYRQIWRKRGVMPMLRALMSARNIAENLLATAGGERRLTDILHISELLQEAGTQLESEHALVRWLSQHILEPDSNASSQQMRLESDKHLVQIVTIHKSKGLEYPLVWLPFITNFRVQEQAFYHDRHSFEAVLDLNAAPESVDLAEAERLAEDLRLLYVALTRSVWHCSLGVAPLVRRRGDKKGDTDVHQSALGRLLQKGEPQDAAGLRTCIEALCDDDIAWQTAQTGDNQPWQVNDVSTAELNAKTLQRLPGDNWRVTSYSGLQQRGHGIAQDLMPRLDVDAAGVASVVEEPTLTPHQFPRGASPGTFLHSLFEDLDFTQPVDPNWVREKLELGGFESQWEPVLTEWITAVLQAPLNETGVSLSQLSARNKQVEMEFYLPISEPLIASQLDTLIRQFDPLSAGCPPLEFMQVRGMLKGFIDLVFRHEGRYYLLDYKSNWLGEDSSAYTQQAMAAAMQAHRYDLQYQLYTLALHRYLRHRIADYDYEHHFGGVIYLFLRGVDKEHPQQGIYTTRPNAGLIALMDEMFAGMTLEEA

Row | SMILES | residual nuclease activity
1 | CCn1cc(C(=O)O)c(=O)c2cnc(N3CCNCC3)nc21 | 93% (inactive)
2 | CCn1cc(C(=O)O)c(=O)c2cnc(N3CCN(C(=S)Nc4ccccc4C(F)(F)F)CC3)nc21 | 43%
3 | CCn1cc(C(=O)O)c(=O)c2cnc(N3CCN(C(=S)Nc4cccc(C(F)(F)F)c4)CC3)nc21 | 8%
4 | CCn1cc(C(=O)O)c(=O)c2cnc(N3CCN(C(=S)NC(=O)c4cccc(C)c4)CC3)nc21 | 47%
5 | CCn1cc(C(=O)O)c(=O)c2cnc(N3CCN(C(=S)Nc4ccc5c(c4)OCO5)CC3)nc21 | 46%
6 | CCn1cc(C(=O)O)c(=O)c2cnc(N3CCN(C(=S)NC4CC5CCC4C5)CC3)nc21 (configuration not stated) | 75% (inactive)

Other lines, results leading:

Row | residual nuclease activity | SMILES
7 | 45% | CCn1cc(C(=O)O)c(=O)c2cnc(N3CCN(C(=S)NCc4ccccc4)CC3)nc21
8 | 68% (inactive) | CCn1cc(C(=O)O)c(=O)c2cnc(N3CCN(C(=S)Nc4ccccc4)CC3)nc21
9 | 91% (inactive) | CCn1cc(C(=O)O)c(=O)c2cnc(N3CCN(C(=O)Nc4ccccc4)CC3)nc21
10 | 27% | CCn1cc(C(=O)O)c(=O)c2cnc(N3CCN(C(=S)NC(C)c4ccccc4)CC3)nc21 (configuration not stated)
11 | 50% | CCn1cc(C(=O)O)c(=O)c2cnc(N3CCN(C(=S)Nc4ccc(Cl)cc4)CC3)nc21
12 | 51% | CCn1cc(C(=O)O)c(=O)c2cnc(N3CCN(C(=S)Nc4ccc(F)cc4)CC3)nc21
